Calls of active or inactive are those of the source. No cut-off for these calls is given here.
Assays:
[1] = Cell cycle arrest in mouse tsFT210 cells assessed as accumulation at M phase at 100 uM after 18 hrs by flow cytometry; format: functional, cell-based
Procedure, shortened: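 Synchronous-culture assay: tsFT210 cells seeded at 1x10^5 cells/mL, preincubated 1 h at 32 °C, then incubated with compound 18 h at 32 °C; morphology checked by microscopy; DNA content by flow cytometry after staining with 50 μg/mL propidium iodide, 0.1% sodium citrate, 0.2% NP-40; nuclei/chromosomes stained with Hoechst 33258 after KCl swelling and Carnoy fixation.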

[2] = Antiproliferative activity against mouse tsFT210 cells after 48 hrs by WST-8 assay; format: functional, cell-based; settings: tsFT210, 48 h
Procedure, shortened: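 tsFT210 cells (temperature-sensitive cdc2 mutant from mouse mammary carcinoma FM3A), kept in RPMI 1640 with 10% fetal calf serum at 32 °C; exponentially growing cells exposed to compound at 32 °C for 48 h, then WST-8 added for 4 h at 37 °C; absorbance at 450 nm read to estimate cell number; IC50 reported.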

[3] = molecular target: DNA topoisomerase 2-alpha (Homo sapiens) (UniProt P11388); test: Inhibition of topoisomerase 2 assessed as relaxation of supercoiled DNA at 100 uM
DNA topoisomerase 2-alpha (Homo sapiens), sequence (P11388 whole entry): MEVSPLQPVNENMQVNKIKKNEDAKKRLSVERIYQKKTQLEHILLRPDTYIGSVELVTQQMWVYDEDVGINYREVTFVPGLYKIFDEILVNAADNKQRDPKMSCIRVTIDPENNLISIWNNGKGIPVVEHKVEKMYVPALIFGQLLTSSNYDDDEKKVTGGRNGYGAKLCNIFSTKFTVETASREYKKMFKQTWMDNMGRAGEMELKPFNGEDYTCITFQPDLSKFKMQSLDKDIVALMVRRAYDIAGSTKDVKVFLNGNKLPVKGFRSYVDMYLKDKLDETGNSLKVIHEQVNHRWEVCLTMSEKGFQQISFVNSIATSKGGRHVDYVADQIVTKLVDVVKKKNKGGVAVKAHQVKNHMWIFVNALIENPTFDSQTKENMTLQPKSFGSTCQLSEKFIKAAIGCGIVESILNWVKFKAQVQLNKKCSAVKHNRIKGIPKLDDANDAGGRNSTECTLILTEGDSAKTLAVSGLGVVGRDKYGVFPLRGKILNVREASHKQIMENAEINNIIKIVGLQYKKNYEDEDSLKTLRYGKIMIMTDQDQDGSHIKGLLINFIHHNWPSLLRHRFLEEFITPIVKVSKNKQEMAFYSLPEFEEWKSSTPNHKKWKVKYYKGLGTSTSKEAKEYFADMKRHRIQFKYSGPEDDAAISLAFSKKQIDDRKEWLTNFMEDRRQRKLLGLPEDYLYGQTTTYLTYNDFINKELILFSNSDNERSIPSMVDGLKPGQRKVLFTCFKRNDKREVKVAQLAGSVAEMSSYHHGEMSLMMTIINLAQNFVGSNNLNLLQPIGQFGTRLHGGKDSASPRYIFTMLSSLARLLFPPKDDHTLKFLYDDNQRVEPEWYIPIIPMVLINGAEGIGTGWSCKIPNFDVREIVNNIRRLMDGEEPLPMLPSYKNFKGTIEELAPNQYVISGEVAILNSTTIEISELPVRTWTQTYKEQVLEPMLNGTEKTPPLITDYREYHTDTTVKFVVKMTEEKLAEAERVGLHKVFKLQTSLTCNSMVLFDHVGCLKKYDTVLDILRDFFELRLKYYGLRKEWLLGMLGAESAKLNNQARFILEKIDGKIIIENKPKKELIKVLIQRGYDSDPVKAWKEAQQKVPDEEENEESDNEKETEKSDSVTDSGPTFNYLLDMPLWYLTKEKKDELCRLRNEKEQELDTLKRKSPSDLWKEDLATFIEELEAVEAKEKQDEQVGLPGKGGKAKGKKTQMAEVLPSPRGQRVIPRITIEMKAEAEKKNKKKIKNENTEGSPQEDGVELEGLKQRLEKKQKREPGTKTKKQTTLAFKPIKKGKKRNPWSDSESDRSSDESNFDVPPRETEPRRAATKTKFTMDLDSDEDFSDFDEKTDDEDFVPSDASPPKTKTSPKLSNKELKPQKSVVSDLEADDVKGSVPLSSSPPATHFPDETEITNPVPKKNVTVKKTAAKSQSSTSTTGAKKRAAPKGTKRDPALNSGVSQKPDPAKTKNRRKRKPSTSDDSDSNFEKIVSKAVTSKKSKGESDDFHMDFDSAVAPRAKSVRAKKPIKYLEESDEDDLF

[4] = Inhibition of tubulin polymerization in presence of microtubule-associated proteins
Procedure, shortened: (§1)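 Tubulin containing MAPs in PME buffer (100 mM PIPES pH 6.9, 2 mM EGTA, 1 mM MgSO4) with GTP and drug in DMSO, tubulin added last; 37 °C, absorbance change at 351 nm over 10 min. Drug concentration varied across runs for delta absorbance versus concentration curves; colchicine standard curves made for each tubulin batch.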

[5] = Cytotoxicity against human H520 cells at 10 uM after 72 hrs by Cell Titer 96 Aqueous Non-Radioactive assay; format: functional; settings: NCI-H520, 72 h, read-out: Inhibition
Procedure, shortened: (§2)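 MCF7, NCI-H520 or PC-3 cells (RPMI-1640, 10% FBS) plated 1 × 10^4/well, 24 h at 37 °C, exposed 72 h to drug at 10 or 100 μM in DMSO or EtOH vehicle (controls usually 0.2%). Survival by MTS/PMS formazan absorbance at 490 nm, plate blank subtracted, as percent of vehicle wells; quadruplicate; etoposide or m-AMSA positive controls.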

[6] = Cytotoxicity against human H520 cells at 100 uM after 72 hrs by Cell Titer 96 Aqueous Non-Radioactive assay; format: functional; settings: NCI-H520, 72 h, read-out: Inhibition; procedure, shortened: as §2
[7] = test system: MCF7; test: Cytotoxicity against human MCF7 cells at 10 uM after 72 hrs by Cell Titer 96 Aqueous Non-Radioactive assay; format: functional; settings: MCF7, 72 h, read-out: Inhibition; procedure, shortened: as §2
[8] = test system: MCF7; test: Cytotoxicity against human MCF7 cells at 100 uM after 72 hrs by Cell Titer 96 Aqueous Non-Radioactive assay; format: functional; settings: MCF7, 72 h, read-out: Inhibition; procedure, shortened: as §2
[9] = test system: PC-3; test: Cytotoxicity against human PC3 cells at 10 uM after 72 hrs by Cell Titer 96 Aqueous Non-Radioactive assay; format: functional; settings: PC-3, 72 h, read-out: Inhibition; procedure, shortened: as §2
[10] = test system: PC-3; test: Cytotoxicity against human PC3 cells at 100 uM after 72 hrs by Cell Titer 96 Aqueous Non-Radioactive assay; format: functional; settings: PC-3, 72 h, read-out: Inhibition; procedure, shortened: as §2
[11] = test system: MCF7; test: Cytotoxicity against human MCF7 cells after 72 hrs by Cell Titer 96 Aqueous Non-Radioactive assay; format: functional; settings: MCF7, 72 h
Procedure, shortened: (§3)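 MCF7, NCI-H520 and PC-3 cells in RPMI-1640 + 10% FBS, 2 mM L-glutamine, 0.1 mM non-essential amino acids; 1 × 10^4 cells/well, 24 h at 37 °C, then drug in DMSO or EtOH (<1%) for 72 h. Cells under 50% survival at 100 μM retested over further concentrations for GI50. MTS/PMS read at 490 nm, blank subtracted, versus vehicle wells; quadruplicate or more.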

[12] = test system: PC-3; test: Cytotoxicity against human PC3 cells after 72 hrs by Cell Titer 96 Aqueous Non-Radioactive assay; format: functional; settings: PC-3, 72 h; procedure, shortened: as §3
[13] = test system: CCRF-CEM; test: Cytotoxicity against human CCRF-CEM cells; format: functional
[14] = Cytotoxicity against human HL60 (TB) cells; format: functional; settings: HL-60
[15] = test system: K562; test: Cytotoxicity against human K562 cells; format: functional
[16] = test system: MOLT-4; test: Cytotoxicity against human MOLT4 cells; format: functional
[17] = test system: RPMI-8226; test: Cytotoxicity against human RPMI8226 cells; format: functional
[18] = test system: SR; test: Cytotoxicity against human SR cells; format: functional
[19] = test system: EKVX; test: Cytotoxicity against human EKVX cells; format: functional
[20] = test system: COLO 205; test: Cytotoxicity against human COLO205 cells; format: functional
[21] = test system: HT-29; test: Cytotoxicity against human HT29 cells; format: functional
[22] = test system: OVCAR-3; test: Cytotoxicity against human OVCAR-3 cells; format: functional
[23] = test system: IGROV-1; test: Cytotoxicity against human IGROV1 cells; format: functional
[24] = test system: DU-145; test: Cytotoxicity against human DU145 cells; format: functional
[25] = test system: LOX IMVI; test: Cytotoxicity against human LOX IMVI cells; format: functional
[26] = Cytotoxicity against human […]; format: functional
[27] = test system: BT-549; test: Cytotoxicity against human BT549 cells; format: functional
[28] = test system: UO-31; test: Cytotoxicity against human UO31 cells; format: functional
[29] = Inhibition of tubulin polymerization in presence of microtubule-associated proteins at 60 uM; procedure, shortened: as §1
[30] = Cytotoxicity against human H520 cells after 72 hrs by Cell Titer 96 Aqueous Non-Radioactive assay; format: functional; settings: NCI-H520, 72 h; procedure, shortened: as §3
[31] = test system: HOP-92; test: Cytotoxicity against human HOP92 cells; format: functional
[32] = Cell cycle arrest in mouse tsFT210 cells assessed as accumulation at M phase at 30 uM after 18 hrs by flow cytometry; format: functional, cell-based
Procedure, shortened: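 Murine temperature-sensitive cdc2 mutant tsFT210 cells (from FM3A), kept in RPMI 1640 + 10% FCS at permissive 32 °C; seeded 1x10^5 cells/mL, preincubated 1 h at 32 °C, compound added, 18 h at 32 °C. Microscopy, then propidium iodide (50 μg/mL, 0.1% sodium citrate, 0.2% NP-40) flow cytometry for DNA content; Carnoy-fixed nuclei stained with Hoechst 33258.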

For `COc1ccc2c(C[C@@H]3NC(=O)[C@H](Cc4ccccc4)NC3=O)c[nH]c2c1`, the Activity [1] was “Active” and the IC50 [2] was 100 µM.
In the case of `CC(C)=CCc1[nH]c2ccccc2c1C[C@H]1NC(=O)[C@H]2CCCN2C1=O`, the Activity [3] is reported as “inactive”, the IC50 [4] is reported as > 700 µM and the percent cell survival relative to vehicle at 10 µM [5] is reported as > 100%. The cell survival (% of vehicle control) at 100 µM [6] was 99.8%, the cell survival (% of vehicle control) at 10 µM [7] was > 100% and the cell survival (% of vehicle control) at 100 µM [8] was > 100%. It also gave a percent cell survival relative to vehicle control at 10 µM [9] of 95.8%, a percent cell survival at 100 µM [10] of 78.9% and a GI50 [11] of 40 µM. For the same compound, the GI50 [12] was 21.2 µM, the GI50 [13] was 25.1 µM and the GI50 [14] was 29 µM. For the same compound, the GI50 [15] was 25.8 µM, the GI50 [16] was 21 µM and the GI50 [17] was 12.9 µM. It also gave a GI50 [18] of 12.1 µM, a GI50 [19] of 39.4 µM and a GI50 [20] of 21.2 µM. The GI50 [21] was 37.5 µM, the GI50 [22] was 38.2 µM and the GI50 [23] was 16 µM. The GI50 [24] was > 50 µM, the GI50 [25] was > 50 µM and the GI50 [26] was 11.9 µM. The GI50 [27] was 7.21 µM and the GI50 [28] was 12.6 µM.
For `CC(C)=CCc1[nH]c2ccccc2c1C[C@@H]1NC(=O)[C@H]2CCCN2C1=O`, the inhibition [29] was < 2%, the percent cell survival relative to vehicle at 10 µM [5] was 88.3% and the cell survival (% of vehicle control) at 100 µM [6] was 0.1%. The cell survival (% of vehicle control) at 10 µM [7] was 73.6%, the cell survival (% of vehicle control) at 100 µM [8] was 0% and the percent cell survival relative to vehicle control at 10 µM [9] was 59.3%. For the same compound, the percent cell survival at 100 µM [10] was 0.2%, the GI50 [30] was 11.9 µM and the GI50 [13] was 3.22 µM. For the same compound, the GI50 [14] was 22.4 µM, the GI50 [15] was 20.1 µM and the GI50 [16] was 5.96 µM. The GI50 [17] was 5.54 µM, the GI50 [18] was 9.46 µM and the GI50 [31] was 1.7 µM. For the same compound, the GI50 [19] was 6.9 µM, the GI50 [20] was 17.7 µM and the GI50 [21] was 5.25 µM. It also gave a GI50 [22] of 9.69 µM, a GI50 [23] of 11.5 µM and a GI50 [24] of 14 µM. The GI50 [25] was 9.23 µM, the GI50 [26] was 14.9 µM and the GI50 [27] was 13.2 µM. It also gave a GI50 [28] of 14.7 µM.
For `COc1cc([C@@H]2c3cc4c(cc3[C@@H](O[C@@H]3O[C@@H]5CO[C@@H](C)O[C@H]5[C@H](O)[C@H]3O)[C@H]3COC(=O)[C@H]23)OCO4)cc(OC)c1O` [ETOPOSIDE], the GI50 [30] was 8.7 µM, the GI50 [11] was 55.6 µM and the GI50 [12] was 11.1 µM.
With `COc1ccc2c(C[C@@H]3NC(=O)[C@@H]4CCCN4C3=O)c(CC=C(C)C)[nH]c2c1` [TRYPROSTATIN A] the IC50 [4] was 250 µM, the percent cell survival relative to vehicle at 10 µM [5] was 80.1% and the cell survival (% of vehicle control) at 100 µM [6] was 79.4%. The cell survival (% of vehicle control) at 10 µM [7] was > 100%, the cell survival (% of vehicle control) at 100 µM [8] was 95% and the percent cell survival relative to vehicle control at 10 µM [9] was 99.2%. For the same compound, the percent cell survival at 100 µM [10] was 95.6%, the GI50 [11] was > 100 µM and the GI50 [12] was 94 µM. For the same compound, the GI50 [13] was > 100 µM, the GI50 [14] was 11.3 µM and the GI50 [15] was 2.73 µM. The GI50 [17] was 37.1 µM, the GI50 [18] was 5.68 µM and the GI50 [31] was 21.2 µM. For the same compound, the GI50 [19] was > 100 µM, the GI50 [20] was > 100 µM and the GI50 [22] was > 100 µM. For the same compound, the GI50 [23] was 90.5 µM, the GI50 [24] was > 100 µM and the GI50 [25] was > 100 µM. The GI50 [26] was > 100 µM, the GI50 [27] was 79.7 µM and the GI50 [28] was > 100 µM. The IC50 [2] was 68 µM and the Activity [32] was “Active”.

From ChEMBL document CHEMBL1144702, “Synthesis and structure-activity relationship studies on tryprostatin A, an inhibitor of breast cancer resistance protein” (Bioorg Med Chem, 2008)
